The text below walks through data of ChEMBL document CHEMBL5104115, “Design, synthesis of novel triptolide-glucose conjugates targeting glucose Transporter-1 and their selective antitumor effect” (Eur J Med Chem, 2022).

In one data set the test system is SW-620. Put plainly: Cytotoxicity against human SW-620 cells incubated for 72 hrs by MTT assay. The format is functional, cell-based. To be noted: SW-620, 72 h. In a few lines:
(§1)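 Cells seeded at 4000/well, incubated overnight, then exposed to a range of concentrations, or DMSO vehicle, for 72 h. MTT (5 mg/mL solution) added for 4 h and formazan dissolved in DMSO. Absorbance read at 570 nm, and IC50 derived from the curves. Tumor lines were grown in RPMI 1640; HUVEC, HaCaT and LO2 were grown in DMEM, each with 10% FBS at 37 °C and 5% CO2.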
For orientation: Tetrazolium dyes change colour on reduction, which living cells bring about.

In the next data set the test system is MDA-MB-231. The experiment in a line: Cytotoxicity against human MDA-MB-231 cells incubated for 72 hrs by MTT assay. The note with it: MDA-MB-231, 72 h. The data set is classed as functional, cell-based. The essentials:
as §1

The next data set relates to HCT-116. Put plainly: Cytotoxicity against human HCT-116 cells incubated for 72 hrs by MTT assay. The format is functional, cell-based. The note with it: HCT-116, 72 h. The essentials: as §1
Another data set relates to HT-29. Put plainly: Cytotoxicity against human HT-29 cells incubated for 72 hrs by MTT assay. The data set is classed as functional, cell-based. The note with it: HT-29, 72 h. In a few lines:
as §1

Another data set concerns NCI-H460. The experiment in a line: Cytotoxicity against human NCI-H460 cells incubated for 72 hrs by MTT assay. The format is functional, cell-based. The note with it: NCI-H460, 72 h. The essentials:
as §1

The subject of another data set is NCI-H1975. The experiment in a line: Cytotoxicity against human NCI-H1975 cells incubated for 72 hrs by MTT assay. The data set is classed as functional, cell-based. The note with it: NCI-H1975, 72 h. The essentials: as §1
A short description of data set [1]: Cytotoxicity against HUVEC incubated for 72 hrs by MTT assay. The data set is classed as toxicity, cell-based. To be noted: human, HUVEC cells. In a few lines:
as §1

Data set [2] can be described thus: Cytotoxicity against human L02 cells incubated for 72 hrs by MTT assay. The data set is classed as toxicity, cell-based. In a few lines:
as §1

A short description of data set [3]: Cytotoxicity against human HaCaT cells incubated for 72 hrs by MTT assay. The format is toxicity, cell-based. In a few lines:
as §1

Data set [4] in a line: Octanol-water partition coefficient, logD of the compound in PBS at pH 7.4 by liquid chromatography based mass spectrometric analysis. The data set is classed as physicochemical. In a few lines: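 Shake-flask method: 3.0 mg compound dissolved in PBS-saturated n-octanol and rotated 24 h at room temperature. The octanol phase was then mixed with octanol-saturated PBS, rotated another 24 h and centrifuged. Both phases quantified by LC-MS against a standard curve, and log P = log(C octanol/C water).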

As usually defined, the IC50 is the midpoint of a concentration-inhibition curve. Read a low IC50 as higher potency. Regarding `CC(C)[C@]12O[C@H]1[C@@H]1O[C@]13[C@]1(O[C@H]1C[C@H]1C4=C(CC[C@@]13C)C(=O)OC4)[C@@H]2OC(=O)CCC(=O)O[C@H]1O[C@H](CO)[C@@H](O)[C@H](O)[C@H]1O`, the half-inhibitory concentration (IC50) was 3860 nM in the data set with SW-620; 4420 nM in the data set with MDA-MB-231; 1900 nM in the data set with HCT-116; 5370 nM with HT-29; 4080 nM in the data set with NCI-H460; 3420 nM with NCI-H1975. The results for the IC50 at 72 h in data set [1], in [2] and in data set [3] were 5680 nM, 2150 nM and 4300 nM, respectively.

As usually defined, the logD is the decadic logarithm of the distribution of all forms, ionised or not, between an organic phase and buffer at a given pH. In turn, `CC(C)[C@]12O[C@H]1[C@@H]1O[C@]13[C@]1(O[C@H]1C[C@H]1C4=C(CC[C@@]13C)C(=O)OC4)[C@@H]2OC(=O)CCC(=O)O[C@@H]1O[C@H](CO)[C@@H](O)[C@H](O)[C@H]1O` yielded a logD in [4] of -0.558. Also, the half-inhibitory concentration (IC50) worked out at 5510 nM in the data set with SW-620; 2280 nM with MDA-MB-231; 2350 nM with HCT-116; 2890 nM with HT-29; 2720 nM with NCI-H460; 1860 nM in the data set on NCI-H1975. The IC50 at 72 h in data set [1] turned out to be 8140 nM; in [2] it was 1380 nM; in data set [3], 1630 nM.

In the case of `CC(C)[C@]12O[C@H]1[C@@H]1O[C@]13[C@]1(O[C@H]1C[C@H]1C4=C(CC[C@@]13C)C(=O)OC4)[C@@H]2OC(=O)CCC(=O)OC[C@H]1OC(O)[C@H](O)[C@@H](O)[C@@H]1O` (stereo partly drawn), the IC50 stood at 5200 nM with SW-620; 6620 nM in the data set on MDA-MB-231; 2280 nM in the data set on HCT-116; 4280 nM in the data set with HT-29; 1070 nM with NCI-H460; 1140 nM in the data set with NCI-H1975. The IC50 at 72 h in data set [1] turned out to be 2020 nM; in data set [2] it was 1420 nM; in data set [3], 3900 nM.
